Experimental data as given in paper PMC3806060 (Journal of medicinal chemistry, 2013).

How the values were obtained:
Bcl-xL [1] = target: T1, Bcl-xL (Homo sapiens, UniProt Q07817); experiment: FP based competitive binding assay, Bcl-xL; conditions: versus 8
Method in brief: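 Competitive fluorescence-polarization assay for Bcl-xL: pre-incubated Bcl-xL (10 nM) and fluorescent probe (2 nM) with serial dilutions of test compound, room temperature, 2 h, gentle shaking. Millipolarization plotted against total compound concentration. IC50 obtained by nonlinear regression; Ki calculated from IC50.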

Bcl-2 [2] = target: T2, Bcl-2 (Homo sapiens, UniProt P10415); experiment: FP based competitive binding assay, Bcl-2; conditions: versus 8
T2 sequence (P10415 whole entry): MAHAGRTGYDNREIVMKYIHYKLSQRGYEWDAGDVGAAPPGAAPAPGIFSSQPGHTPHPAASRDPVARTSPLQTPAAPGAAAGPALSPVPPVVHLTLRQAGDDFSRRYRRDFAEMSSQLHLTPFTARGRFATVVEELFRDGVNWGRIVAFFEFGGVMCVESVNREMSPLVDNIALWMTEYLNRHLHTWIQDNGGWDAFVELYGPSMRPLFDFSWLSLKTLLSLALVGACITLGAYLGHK

[3] = tested on: H146 small-cell lung cancer cell line; experiment: Cell growth inhibition assay; type: cell-based, Human
[4] = tested on: animal model of human cancer; conditions: cited from earlier work
Bcl-2 [5] = target: T2, Bcl-2; conditions: read-out: Ki, binding to Bcl-2; cited from earlier work
Bcl-xL [6] = target: T1, Bcl-xL; conditions: read-out: Ki, binding to Bcl-xL; cited from earlier work
[7] = cited from earlier work
[8] = tested on: H146 small-cell lung cancer xenograft; conditions: 25 mg/kg, i.v., 5 days per week for 2 weeks; cited from earlier work

T1 sequence (Q07817 whole entry): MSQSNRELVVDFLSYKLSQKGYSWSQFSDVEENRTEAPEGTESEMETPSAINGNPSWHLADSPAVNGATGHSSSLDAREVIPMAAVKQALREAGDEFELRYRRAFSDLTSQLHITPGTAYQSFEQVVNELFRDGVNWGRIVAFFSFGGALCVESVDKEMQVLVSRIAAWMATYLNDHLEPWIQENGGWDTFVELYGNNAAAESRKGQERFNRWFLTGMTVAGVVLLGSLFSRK

Times less potent than compound 8 in binding to Bcl-xL (Bcl-xL [1]) [times]	Times less potent than compound 8 in binding to Bcl-2 (Bcl-2 [2]) [times]	SMILES	Times less potent than compound 8 in H146 cell growth inhibition ([3]; versus 8) [times]	Tumor regression [4]	Ki (Bcl-2 [5]) [nM]	Ki (Bcl-xL [6]) [nM]	Chemical stability [7]	Times more potent than compound 4 in H146 cell growth inhibition ([3]; versus 4) [times]	Antitumor activity in H146 xenograft model [8]
2	4	Cc1c(C(N)=O)c(-c2cccc(N3CCN(c4ccc(NS(=O)(=O)c5ccc(N[C@H](CCN(C)C)CSc6ccccc6)c([N+](=O)[O-])c5)cc4)CC3)c2)c(-c2ccc(Cl)cc2)n1C [Compound 9, (R)-5-(4-Chlorophenyl)-4-(3-(4-(4-(4-(4-(dimethylamino)-1-(phenylthio)butan-2-ylamino)-3-nitrophenylsulfonamido)phenyl)piperazin-1-yl)phenyl)-1,2-dimethyl-1H-pyrrole-3-carboxamide]	6						
		CCn1c(C)c(C(=O)O)c(-c2cccc(N3CCN(c4ccc(NS(=O)(=O)c5ccc(N[C@H](CCN6CCC(O)CC6)CSc6ccccc6)c(S(=O)(=O)C(F)(F)F)c5)cc4)CC3)c2)c1-c1ccc(Cl)cc1 [Compound 6, BM-957]		achieved tumor regression	< 1	< 1			
		CCn1c(C)c(C(=O)O)c(-c2cccc(N3CCN(c4ccc(NS(=O)(=O)c5ccc(N[C@H](CCN(C)C)CSc6ccccc6)c([N+](=O)[O-])c5)cc4)CC3)c2)c1-c1ccc(Cl)cc1 [Compound 5]			< 1	< 1	excellent chemical stability	8	failed to achieve long-lasting tumor regression
